Hits are enriched below; roughly 1.1% of the tested compounds scored in any of these assays.
LYPLA1 inh – LYPLA1 inhibitors, primary screen, counter-screen for PME1 inhibitor project, biochemical, fluorescence polarization, FP-Rh probe ABPP; AID 2174, 2009; 0.16% of 320,000 active; inhibition, % at 5.9 µM; recombinant LYPLA1;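 active = inhibition above the mean of all tested compounds plus 3 SD, set per campaign, cut at about 14% in these data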;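 note: inhibitors block serine hydrolase probe labeling of LYPLA1 so polarization falls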
proCasp3 act – activators of human procaspase-3 D3A mutant, primary screen, biochemical, absorbance, PC-3 D3A mutant, single concentration. Caspase-3 (Homo sapiens), P42574. recombinant procaspase-3 D3A, Ac-DEVD-pNA absorbance 405 nm. 0.11% of 330,000 active. activation, % at 8.5 µM. AID 463141, 2010;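 active = activation above the mean of all tested compounds plus 3 SD, cut at about 21% in these data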
Target sequence (P42574 whole entry D9A/D28A/D175A): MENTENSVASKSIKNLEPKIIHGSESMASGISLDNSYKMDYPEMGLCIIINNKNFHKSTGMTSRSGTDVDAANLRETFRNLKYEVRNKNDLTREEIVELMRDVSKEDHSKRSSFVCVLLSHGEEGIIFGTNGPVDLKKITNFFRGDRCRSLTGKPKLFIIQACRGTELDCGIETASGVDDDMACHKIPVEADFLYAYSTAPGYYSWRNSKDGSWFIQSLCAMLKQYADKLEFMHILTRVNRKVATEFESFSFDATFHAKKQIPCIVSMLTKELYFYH
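Technique: 405 nm absorbance of p-nitroaniline, reads at 0 and 120 min; Test system: Procaspase-3 D3A mutant; Incubation: 1 h enzyme-compound preincubation, then 2 h substrate reaction, 25 °C; Repeats: singlicate, each compound tested once; Benchmarks: low control DMSO wells, high control DMSO plus 5 µM PC-3 D3A.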
PREPL inh – PREPL enzyme inhibitors, primary screen, biochemical, fluorescence polarization. inhibition, % at 5.96 µM. recombinant PREPL, fluorescence polarization activity-based probe. 0.68% of 320,000 active; in the data active = inhibition above about 43%
procasp7 counter – procaspase-7 activators, primary screen, counter-screen for procaspase-3 activator project, biochemical, absorbance, HTS, human. activation, % at 8.5 µM. AID 463210, 2010. recombinant procaspase-7, Ac-DEVD-pNA absorbance 405 nm; D23A/D198A/D206A triple mutant, cannot self-cleave; scale: DMSO 0, 5 µM enzyme 100. 0.093% of 330,000 active;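 active = percent activation above the screen-wide mean plus 3 SD, cut at about 25% in these data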
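Material: Procaspase-7 triple mutant (PC-7 D3A) | Quantity: 2 µM procaspase-7 mutant as dispensed | Reagent: DEVD-pNA substrate | Times: 1 h preincubation, 2 h reaction | Technique: 405 nm absorbance of p-nitroaniline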
LYPLA2 inh – LYPLA2 inhibitors, primary screen, counter-screen for PME1 inhibitor project, biochemical, fluorescence polarization, FP-Rh probe ABPP. Acyl-protein thioesterase 2 (Homo sapiens), O95372. recombinant LYPLA2. inhibition, % at 5.9 µM. 0.38% of 320,000 active;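 active = inhibition above the screen-wide mean plus 3 SD, limit set per campaign, cut at about 26% in these data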
Target sequence (O95372 whole entry, looked up): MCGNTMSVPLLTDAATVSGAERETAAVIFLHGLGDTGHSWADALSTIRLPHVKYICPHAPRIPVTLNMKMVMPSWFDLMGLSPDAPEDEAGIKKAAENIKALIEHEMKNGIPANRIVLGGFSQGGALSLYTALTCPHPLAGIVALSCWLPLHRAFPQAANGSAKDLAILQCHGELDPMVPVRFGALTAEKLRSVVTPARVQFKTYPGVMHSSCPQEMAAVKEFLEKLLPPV
LYPLA2 conf – LYPLA2 inhibitors, retest, confirmation, counter-screen for PME1 inhibitor project, biochemical, fluorescence polarization, FP-Rh probe ABPP; shares compounds with LYPLA2 inh; recombinant LYPLA2; inhibition, % at 5.9 µM; 72% of 1,100 active;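 active = mean inhibition across replicates above the hit cutoff set in the primary screen, cut at about 26% in these data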;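 note: blocked labeling of the enzyme by serine hydrolase FP-Rh probe lowers polarization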
LYPLA2 gel ABPP – LYPLA2 inhibitors in proteome, late-stage follow-up, gel-based competitive ABPP, fluorescence, assay provider. shares compounds with LYPLA2 inh. rhLYPLA2 in mouse brain proteome, gel ABPP FP-Rh. inhibition, % at 20 µM. 30% of 150 active. AID 652029, 2013;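 active = inhibition of LYPLA2 enzyme probe labeling above about 50%, limit read from the data; inactive = inhibition below that limit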;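 note: loss of FP-Rh probe labeling of the LYPLA2 gel band measured as band density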
A number is an active result; . = inactive; / = not tested or not shown.

SMILES	LYPLA1 inh	proCasp3 act	PREPL inh	procasp7 counter	LYPLA2 inh	LYPLA2 conf	others
CSCCC(NC(=O)c1ccc([N+](=O)[O-])cc1Cl)C(=O)OC(C)C(=O)NCc1ccco1 (stereo not drawn)	.	.	.	.	.	/
COc1ccc(N2CCN(C(=O)CN(C)S(=O)(=O)c3cccs3)CC2)cc1	.	.	.	.	28.5	36.2
c1ccc(-c2nc(N3CCOCC3)c3ccccc3n2)nc1	.	.	.	.	.	/
O=C(Cc1ccccc1)N1CCN(c2ccc([N+](=O)[O-])cc2)CC1	.	.	.	.	.	/
N#Cc1ccc(CN2CCN(C(=O)Cn3nc(C(N)=O)c4ccccc4c3=O)CC2)cc1	.	.	.	.	29.3	.
O=C(c1ccc(Br)s1)N1CCN(C/C=C/c2ccccc2)CC1	.	.	.	.	36	34
COC(=O)CCC(=O)OC1(C)C(=O)C2=CN(c3ccc(OC)cc3)C(c3ccc(OC)cc3)=CC2=C(Br)C1=O (stereo not drawn)	.	.	.	.	.	/
O=C(Cc1ccc([N+](=O)[O-])cc1)N1CCN(c2ccc([N+](=O)[O-])cc2)CC1	.	.	.	.	69	69	LYPLA2 gel ABPP=70
COc1ccccc1CCNC(=O)c1ccc(NC(=O)CC2SC(N3CCCCC3)=NC2=O)cc1 (stereo not drawn)	.	.	.	.	.	/
CC1CCN(C2=C(NS(=O)(=O)c3ccc(Cl)cc3)C(=O)c3ccccc3C2=O)CC1	.	.	.	.	.	/
O=C(CN(C(=O)c1csnn1)c1cccc(C(F)(F)F)c1)NC1CCCC1	.	.	.	.	.	/
COc1ccc(C(=O)NC(=S)Nc2cccnc2)cc1[N+](=O)[O-]	.	.	.	.	28.0	27.8
NC(=O)c1cc([N+](=O)[O-])ccc1Nc1ccccc1	.	.	.	.	39.0	31.9
O=C(CC1SC(N2CCCCC2)=NC1=O)Nc1ccc(C(=O)NCCc2ccc(F)cc2)cc1 (stereo not drawn)	.	.	.	.	49	39
Cc1ccc(C(=O)O)cc1-c1ccc(/C=C2\SC(=O)N(CC(=O)Nc3ccccc3)C2=O)o1	.	.	.	.	27	26
COc1ccc(N2CCN(c3ccnc4cc(Cl)ccc34)CC2)cc1	.	.	.	.	26.3	.
Cc1cc(/C=C2\SC(=O)N(CC(=O)Nc3ccccc3F)C2=O)c(C)n1C	.	.	.	.	42	26
COc1ccc(N2CCN(C(=O)c3cc4cc(Cl)ccc4[nH]3)CC2)cc1	.	.	.	.	36.7	49.8
O=[N+]([O-])c1cc(Cl)ccc1N1CCCC1	.	.	.	.	.	/
COC(=O)CCC(=O)OC1(C)C(=O)C2=CN(Cc3ccco3)C(c3ccc(OC)cc3)=CC2=C(Br)C1=O (stereo not drawn)	.	.	.	.	.	/
O=C1CC(N2CCC(c3nc4ccccc4o3)CC2)C(=O)N1c1ccc(Cl)c(C(F)(F)F)c1 (stereo not drawn)	.	.	.	.	27	33
O=C(O)/C=C\C(=O)Nc1ccccc1C(=O)N1CCN(c2ccc(Cl)cc2)CC1	.	.	.	.	.	/
C[C@H](CO)N1C[C@H](C)[C@@H](CN(C)Cc2ccncc2)Oc2c(NS(=O)(=O)c3ccc(F)cc3)cccc2C1=O	/	.	.	.	/	/
CC(C)(C)N1C(=O)c2ccc(C(=O)Nc3cc(C(=O)O)cc(C(=O)O)c3)cc2C1=O	.	.	.	.	.	/
CCOc1cccnc1Sc1ccccc1	.	.	.	.	.	/
SMILES	LYPLA1 inh	proCasp3 act	PREPL inh	procasp7 counter	LYPLA2 inh	LYPLA2 conf	others
O=C(NCCCC1CCCC1)C1CCC(=O)N(Cc2ccc(Cl)cc2)C1 (stereo not drawn)	.	.	.	.	27.5	33.7
O=C(c1ccc2nsnc2c1)N1CCN(c2ccc([N+](=O)[O-])cc2)CC1	.	.	.	.	27	.
O=C(CNc1ccc(Br)cc1)Nc1ccc(S(=O)(=O)N2CCCC2)cc1	.	.	.	.	28.8	.
O=C(COC(=O)c1cncc(Br)c1)NCc1ccc(Cl)cc1	.	.	.	.	27.0	.
COc1cc(/C=N/NC(=O)C(NC(=O)c2ccccc2)c2n[nH]c(=O)c3ccccc23)ccc1OCC(N)=O (stereo not drawn)	.	.	.	.	77.6	74.3
O=C(C1=C[C@H](c2ccc(C(F)(F)F)cc2)C[C@H](OCc2ccc(CO)cc2)O1)N1CCOCC1	.	.	.	.	.	/
O=C(CSc1nc2ccccc2c(=O)n1CC1CCCO1)Nc1ccccc1Cl (stereo not drawn)	.	.	.	.	.	/
COc1cc(C(CCN2CCCC(C)C2)c2c(OC)cc(OC)c3c2OC(=O)CC3c2ccc(N(C)C)cc2)cc(OC)c1OC (stereo not drawn)	.	.	.	.	.	/
Cc1cccc(NC(=O)CN2C(=O)S/C(=C\c3cc(C)n(C)c3C)C2=O)c1	.	.	.	.	57	77	LYPLA2 gel ABPP=60
O=C(CN1C(=O)S/C(=C\c2cc(Cl)c(O)c(Cl)c2)C1=O)Nc1ccccc1	.	.	.	.	92	82
Cc1ccc(C(=O)OCN2C(=O)c3ccccc3C2=O)o1	.	.	.	.	.	/
CCOc1ccc(C(=O)NC(=S)Nc2cccnc2)cc1[N+](=O)[O-]	.	.	.	.	.	/
Cc1ccc(C2C=C(c3ccccc3OC(F)F)Nc3ncnn32)cc1 (stereo not drawn)	.	.	.	.	.	/
O/N=C\c1cnc(N2CCN(c3ccccc3)CC2)s1	.	.	.	.	.	/
O=C1CSC(=Nc2ccc(Cl)cc2)N1Cc1ccco1	.	.	.	.	25.8	27.7
COc1ccc(N2CCN(C(=O)CSc3nnnn3C3CC3)CC2)cc1	.	.	.	.	.	/

Compound activity: PubChem BioAssay, The Scripps Research Institute Molecular Screening Center
